Results on four compounds are retold here after ChEMBL document CHEMBL2346582, “Guanidino anthrathiophenediones as G-quadruplex binders: uptake, intracellular localization, and anti-Harvey-Ras gene activity in bladder cancer cells” (J Med Chem, 2013).

Data set [1] deals with T-24. In words: Binding affinity to HRAS G-quadruplex DNA in human T24 cells assessed as reduction in p21HRAS level at 5 uM after 72 hrs by immunoblotting analysis relative to control. A general note: Immunoblotting shows a protein as a band on a membrane.
The next data set concerns NIH3T3. In words: Cellular uptake in mouse NIH/3T3 cells after 4 hrs by FACS flow cytometric analysis in presence of dynasore. Format: ADME, cell-based. Conditions: nih3t3, 4 h.
Data set [2] relates to T-24. The data set is described as follows: Cellular uptake in human T24 cells at 4 degC by FACS flow cytometric analysis. The data set is classed as ADME, cell-based. In outline: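 T24 cells incubated with ligand at 4 °C or 37 °C. Intracellular ligand fluorescence measured by flow cytometry in the FL3 (680 nm) channel.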
On the technique in general: In flow cytometry, cells or beads pass a laser one at a time.

The species entered for data set [3] is Homo sapiens. In words: Thermal stabilization of human telomeric G-quadruplex FAM-TTAGGGTTAGGGTTAGGGTTAGGG-TAMRA DNA assessed as melting temperature at 1:4 DNA:ligand ratio by FRET assay. In outline:
(§1)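 Telomeric quadruplex (TTAGGG)4, 200 nM, dual-labelled, in 100 mM KCl, Tris-HCl buffer. Melted with ligand at r = 1, 2, 3, 4 or 5 ([ligand]/[quadruplex]). Samples equilibrated 5 min at 20 °C, then heated in 1 °C/min steps to 95 °C; TM read from the donor/acceptor emission.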

The subject of data set [4] is T-24. In words: Binding affinity to HRAS G-quadruplex DNA in human T24 cells assessed as reduction in p21HRAS level at 5 uM by immunoblotting analysis relative to control.
Data set [5] relates to T-24. The data set is described as follows: Cellular uptake in human T24 cells assessed as accumulation in nucleoplasm at 2.5 uM after 2 hrs by propidium iodide staining-based confocal microscopic analysis. The data set is classed as ADME, cell-based. Conditions: t-24, 2 h. The procedure, abridged: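 T24 cells plated (3 × 10^5) on coverslips and treated after 24 h with 2.5 μM ligand for 2 h. Fixed in 3% paraformaldehyde and permeabilized with Triton X-100. Cytoplasm immunostained for DRP1 with FITC secondary; nuclei stained with propidium iodide plus RNase A. Ligand red fluorescence excited at 543 nm; confocal Z-sections at 2 μm intervals.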

The species named for data set [6] is Homo sapiens. In words: Thermal stabilization of human telomeric G-quadruplex FAM-TTAGGGTTAGGGTTAGGGTTAGGG-TAMRA DNA assessed as melting temperature at 1:1 DNA:ligand ratio by FRET assay. The procedure, abridged:
as §1

The species entered for data set [7] is Homo sapiens. The data set is described as follows: Thermal stabilization of human telomeric G-quadruplex FAM-TTAGGGTTAGGGTTAGGGTTAGGG-TAMRA DNA assessed as melting temperature at 1:2 DNA:ligand ratio by FRET assay. The procedure, abridged: as §1
The species entered for data set [8] is Homo sapiens. In words: Thermal stabilization of human telomeric G-quadruplex FAM-TTAGGGTTAGGGTTAGGGTTAGGG-TAMRA DNA assessed as melting temperature at 1:5 DNA:ligand ratio by FRET assay. The procedure, abridged:
as §1

The species named for data set [9] is Homo sapiens. In words: Thermal stabilization of human telomeric G-quadruplex FAM-TTAGGGTTAGGGTTAGGGTTAGGG-TAMRA DNA assessed as melting temperature at 1:3 DNA:ligand ratio by FRET assay. In outline: as §1
Data set [10] relates to T-24. In words: Cellular uptake in human T24 cells at 0.5 to 10 uM after 10 mins to 8 hrs by flow cytometric analysis. To be noted: t-24, 10 µM. Format: ADME, cell-based. In outline:
(§2)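 Flow cytometric uptake of 10 μM ligand over time (15 min, 1, 2, 6, 8 h; T24, and up to 8 h in NIH 3T3 and 293). Cells plated at 5 × 10^4 per well the day before. Ligand fluorescence detected in FL3 (680 nm), at least 10,000 cells acquired.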

Data set [11] is filed under the species Homo sapiens. In words: Binding affinity to 32mer duplex DNA (unknown origin) at 5 uM by UV-vis titration.
In data set [12] the test system is HEK293. The data set is described as follows: Cellular uptake in human HEK293 cells at 0.5 to 10 uM after 8 hrs by flow cytometric analysis. The data set is classed as ADME, cell-based. Conditions: hek293, 8 h. The procedure, abridged: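 Cells plated at 5 × 10^4 per well and treated next day with ligand at […] for 8 h. Then trypsinized, resuspended in PBS and analysed by flow cytometry (488 nm excitation, FL3 680 nm, log scale), at least 10,000 cells per sample. Uptake read from intrinsic ligand red fluorescence.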

In data set [13] the test system is HEK293. The data set is described as follows: Cellular uptake in human HEK293 cells at 0.5 to 10 uM after 10 mins to 8 hrs by flow cytometric analysis. Format: ADME, cell-based. To be noted: hek293, 10 µM. The procedure, abridged: as §2

Molecules are shown by their SMILES. Activity calls are given as the source filed them. No cut-off for these calls is given here.

Regarding `N=C(N)NCCCNc1c2c(c(NCCNC(=N)N)c3sccc13)C(=O)c1ccccc1C2=O`, the result in the data set with T-24 [1] was Active. Moreover, the Drug uptake result in the data set with NIH3T3 was “Active”.
For `N=C(N)NCCCNc1c2c(c(NCCNC(=N)N)c3ccsc13)C(=O)c1ccccc1C2=O`, the outcome with T-24 [1] was Active.
`N=C(N)NCCCCNc1c2c(c(NCCCCNC(=N)N)c3sccc13)C(=O)c1ccccc1C2=O`: the Drug uptake result in the data set on T-24 [2] and in the data set with T-24 [5] was “Active” each time. Moreover, the Tm in the data set filed under Homo sapiens [3] is 81.1 °C; in the data set filed under Homo sapiens [6], 58.5 °C; in the data set filed under Homo sapiens [7], 76.3 °C; in the data set filed under Homo sapiens [8], 83.7 °C; in the data set filed under Homo sapiens [9], 79.1 °C. Also, the outcome with T-24 [4] was Active.
Turning to `N=C(N)NCCNc1c2c(c(NCCNC(=N)N)c3sccc13)C(=O)c1ccccc1C2=O`, the Drug uptake entry with T-24 [2], with T-24 [10], with HEK293 [12], in the data set on NIH3T3 and in the data set with HEK293 [13] was “Active” throughout. Moreover, the outcome in the data set with T-24 [4] and in the data set listed under Homo sapiens [11] was Active.
